# Compound activity as filed in PubChem BioAssay.
# PP5 primary: blocks human protein phosphatase 5 activity; purified PP5c, OMFP substrate fluorescence; inhibition, % at 6.7 µM; 0.18% of 320,000 active; AID 1987;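 active = inhibition above the campaign's mean inhibition across all tested compounds plus 3 SD, cut at about 9.5% in these data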;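 also: 0% = DMSO only and 100% = 100 µM cantharidin control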
# Target sequence (P53041 whole entry, looked up): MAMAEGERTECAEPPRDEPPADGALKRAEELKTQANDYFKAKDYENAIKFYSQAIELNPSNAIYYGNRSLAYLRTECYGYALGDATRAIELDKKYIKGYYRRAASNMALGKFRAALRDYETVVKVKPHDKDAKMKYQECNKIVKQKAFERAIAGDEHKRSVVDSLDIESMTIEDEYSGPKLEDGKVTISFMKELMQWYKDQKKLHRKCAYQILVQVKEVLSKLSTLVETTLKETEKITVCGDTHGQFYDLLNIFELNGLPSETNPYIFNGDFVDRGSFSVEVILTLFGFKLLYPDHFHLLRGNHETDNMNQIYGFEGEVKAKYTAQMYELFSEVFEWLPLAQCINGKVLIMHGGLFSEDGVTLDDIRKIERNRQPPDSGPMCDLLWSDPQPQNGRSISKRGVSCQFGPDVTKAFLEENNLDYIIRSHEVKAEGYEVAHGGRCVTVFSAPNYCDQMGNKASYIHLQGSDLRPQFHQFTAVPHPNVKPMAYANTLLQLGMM
# STEP block: blocks human striatal-enriched tyrosine phosphatase; recombinant STEP, OMFP fluorogenic substrate, fluorescence; inhibition, % at 20 µM; 0.25% of 360,000 active;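 active = inhibition at 20 µM, scaled per plate between control wells, above about 37%, limit read from the data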;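 also: 0% = DMSO with enzyme and substrate and 100% = substrate only without enzyme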
#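 Material: STEP (striatal-enriched tyrosine phosphatase) enzyme, cell-free | Medium: 50 mM Bis-Tris pH 6.0 with 2.5 mM DTT and 0.005% Tween 20 | Read-out: Percent inhibition scaled to no-enzyme and uninhibited-enzyme controls, plate-pattern corrected | Signal: Fluorescence read at 480 nm ex / 540 nm em | Times: 20 min reaction, room temperature, in the dark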
# Scp-1 inhibitor: inhibitors of human Scp-1 phosphatase; Q9GZU7; Recombinant Scp1, phosphopeptide, malachite green phosphate absorbance; inhibition, % at 20 µM; 0.88% of 340,000 active;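 active = inhibition above about 50% at 20 µM, limit read from the data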;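 also: plate controls were DMSO wells with enzyme for no effect and wells lacking enzyme for full effect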
#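 Assay system: SCP-1 catalytic fragment, aa 76-261 | Buffer or medium: Tris acetate buffer pH 5.5 with MgCl2 and Tween-20 | Compound: One concentration, 20 µM, with 1.0% DMSO | Also added: Phospho 17-mer peptide substrate | Signal: Absorbance at 630 nm | Incubation: 45 min enzyme reaction at room temperature | Measure: % inhibition of SCP-1 phosphate liberation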
# PP1 counter: counter-screen for PP5 inhibitors: inhibitors of human PP1-alpha; AID 2235; inhibition, % at 6.7 µM; 0.9% of 320,000 active; P62136; purified PP1alpha, OMFP fluorescence;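 active = inhibition above the mean inhibition of all tested compounds plus 3 SD, computed separately for each screening campaign, cut at about 15% in these data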
# LMPTP block: blocks human LMPTP phosphatase; inhibition, % at 20 µM; AID 651560; recombinant LMPTP-A, OMFP fluorogenic substrate, fluorescence intensity; 0.22% of 360,000 active; P24666;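 active = compounds that cut the enzyme signal by at least half of the control window in the single-dose screen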;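 also: plate controls were DMSO wells with enzyme plus substrate for no effect and substrate without enzyme for full effect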
# Target sequence (P24666 whole entry, looked up): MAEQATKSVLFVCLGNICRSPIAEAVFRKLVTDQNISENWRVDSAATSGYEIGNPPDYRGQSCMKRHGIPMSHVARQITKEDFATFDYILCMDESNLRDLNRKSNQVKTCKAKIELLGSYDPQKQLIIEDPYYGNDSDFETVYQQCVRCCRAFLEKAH
#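 test system = LMPTP-A | amount = 0.625 nM LMPTP-A final | reagent = fluorogenic phosphatase substrate OMFP at 400 µM final | incubation = 50 min at room temperature | benchmarks = no-enzyme low control, uninhibited high control | medium = Bis-Tris pH 6.0, DTT, detergent | signal = fluorescence intensity of OMFP turnover product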
# * marks the source's active call; other numbers are inactive results; · = no result given. Hits are enriched below; roughly 1.9% of the tested compounds scored in any of these assays.
SMILES,PP5 primary,STEP block,Scp-1 inhibitor,PP1 counter,LMPTP block
NC(=O)c1c(NC(=O)c2ccccc2C(=O)O)sc2c1CCCC2,2.4,3.7,-11.7,-7.4,-1.4
N#C/C(=C/c1cn(-c2ccccc2)nc1-c1cccc(S(=O)(=O)N2CCOCC2)c1)C(=O)NCc1ccco1,-1.0,-1.9,-14.2,-5.1,1.2
Cc1cc(C(=O)COC(=O)c2ccccc2O)c(C)n1CC1CCCO1 (stereo not drawn),-1.1,1.1,-10.0,-0.9,-0.4
CCc1ccc2nc(N(CCCN(C)C)C(=O)c3ccc(S(=O)(=O)N4CCc5ccccc5C4)cc3)sc2c1,2.5,3.0,0.9,17.2*,0.8
COCCn1c(C)cc(C(=O)CSc2nncn2-c2ccccc2)c1C,1.8,-0.2,-4.7,-1.6,0.5
O=C(NCc1ccco1)c1cccc2c1C(=O)c1ccc(/C=C/c3ccccc3)cc1S2(=O)=O,·,-1.9,74.9*,·,4.6
O=Cc1cccc(OC(=O)/C=C/c2ccco2)c1,-0.4,48.2*,69.2*,1.9,33.2
CCOC(=O)C1CCCN(C(=O)c2cc(-c3ccco3)nc3ccccc23)C1 (stereo not drawn),·,20.3,85.4*,·,51.4*
COc1cc(-c2nc3cc(C)ccn3c2NC2CCCCC2)ccc1-c1ccc(C(C)=O)cc1,2.4,-4.8,11.0,17.7*,8.8
COc1ccc(Cn2c(C)nc3c(c2=O)c2nc4ccccc4nc2n3Cc2ccco2)cc1,·,37.1,94.9*,·,43.2
O=C(CSc1nnc2ccc(-c3ccco3)nn12)Nc1ccccc1F,·,2.3,3.7,·,52.9*
Cc1ccc(OCc2nnc(SCC(=O)Nc3cccc4ccccc34)n2-c2ccccc2)cc1,7.7,-0.5,-7.6,15.2*,7.9
Cc1cc(C(=O)COC(=O)c2cc(O)c3ccccc3c2O)c(C)n1CC1CCCO1 (stereo not drawn),·,0.8,73.5*,·,1.9
O=C(Nc1ccccc1O)N1c2ccccc2Sc2ccccc21,6.5,-0.7,3.0,-3.0,-0.6
O=C(CSc1nnc(SCc2ccccc2)s1)N/N=C/C=C/c1ccco1,0.3,4.0,83.5*,2.1,37.4
CC(C)(C)OC(=O)NCCCC[C@H](NC(=O)c1[nH]cnc1C(=O)Nc1ccc(Cl)cc1)C(=O)OC(C)(C)C,8.9,0.5,3.5,4.6,2.6
CN(C)c1cc(Nc2ccc(O)cc2)c([N+](=O)[O-])c2nonc12,-1.3,-0.1,-7.4,-1.9,-0.5
CCOC(=O)CSc1nnc(-c2cc(OC)c(OC)c(OC)c2)o1,0.0,-2.3,1.7,-3.6,0.2
O=C(COC(=O)c1cc(-c2ccco2)nc2ccccc12)NCc1ccccc1,1.9,-1.7,-2.2,7.0,5.0
CCC/C(C#Cc1cc(OC)cc(OC)c1)=C1/c2ccccc2C(=O)N1c1ccccc1,·,-2.0,-6.5,·,0.3
COc1cc(NC(=O)c2sc3ncn(CC(=O)N4CCC(C)CC4)c(=O)c3c2C)cc(OC)c1OC,1.2,1.5,-1.1,8.6,1.0
CCC(=O)Nc1cccc(C2=NOC3(C2)C[C@@H](C(N)=O)N(C(=O)CC(c2ccccc2)c2ccccc2)C3)c1 (stereo partly drawn),2.4,0.5,0.6,0.3,-1.7
Cc1c(/C=N\NC(=O)C2COc3ccccc3O2)c2ccccc2n1C (stereo not drawn),3.8,0.5,-6.7,0.8,1.5
COc1ccc(-c2nc3c(c(=O)[nH]c(=O)n3Cc3ccccc3)n2Cc2ccccc2)cc1,0.7,-1.8,-9.4,16.3*,3.5
CCOC(=O)c1cc(-c2ccco2)nc2c1c(C)nn2-c1cccc(Cl)c1,4.7,0.1,-4.3,4.1,0.9
SMILES,PP5 primary,STEP block,Scp-1 inhibitor,PP1 counter,LMPTP block
O=C(Nc1ccccc1)Nc1ncc([N+](=O)[O-])s1,·,2.6,-8.7,·,2.1
O=C(O)C1CCN(S(=O)(=O)c2ccc3c(c2)OCCCO3)CC1,-2.1,-4.3,-4.0,-4.6,-0.2
Cc1cc(O)c(NC(=O)c2cccc([N+](=O)[O-])c2)cc1C,2.1,16.0,0.8,-2.6,-0.9
O=C1CC(c2ccco2)CC(O)=C1C=Nc1cc(Cl)ccc1O (stereo not drawn),-1.2,3.6,72.5*,5.1,9.0
COc1cc(C2C(C(=O)c3ccc(C)o3)=C(O)C(=O)N2CCCn2ccnc2)cc(OC)c1OC (stereo not drawn),0.2,0.8,-9.5,-2.1,-5.0
CCN(CC)c1ccc(/C=N/NC(=O)Nc2nonc2N)cc1,1.4,-3.9,-9.7,-1.0,-1.0
O=C1C(Cc2ccccc2)Nc2ncnc(N3CCN(c4ccccc4)CC3)c2N1Cc1ccc(Br)cc1 (stereo not drawn),·,0.4,12.4,·,0.3
Cc1oc(/N=C/c2ccccc2)c(C#N)c1C,·,-2.2,4.5,·,0.5
Cc1cccc(Cc2cnc(N3C(=N)SC(C)C3=O)s2)c1 (stereo not drawn),0.0,-2.6,2.2,4.4,-0.1
Cc1cc(C(=O)Cn2nc(C(=O)O)c3ccccc3c2=O)c(C)n1-c1ccc(OC(F)F)cc1,-0.3,0.7,-15.2,16.0*,4.5
OC(CNCCC1C=Nc2ccccc21)Cn1c2ccc(Cl)cc2c2cc(Cl)ccc21 (stereo not drawn),3.6,-0.5,-14.0,17.1*,3.3
C#CCOCCOCCOCCNc1nc(N2CCN(C(=O)CCCCCCCCCCNC(=O)[C@H](CO)n3cc(CCCSC)nn3)CC2)nc(N2CCN(C(=O)CCCCCCCCCCNC(=O)[C@@H]([C@H](C)O)n3cc(C)nn3)CC2)n1,2.1,·,·,30.7*,·
C=CCn1c(O)c(N=Nc2ccccc2)c2ccccc21,3.3,0.1,0.5,1.4,1.0
CCCCCCCCCC[n+]1cccc2c3ccccc3ccc21,·,7.5,65.4*,·,4.6
O=C1CC(c2ccco2)Cc2nc(N3CCc4ccccc4C3)ncc21 (stereo not drawn),-7.3,-3.8,-1.9,17.1*,31.0
O=C(O)CN1C(=O)/C(=C\c2cc(Br)ccc2OCc2ccc(Cl)cc2Cl)SC1=S,-1.8,15.1,31.1,-2.7,66.7*
O=C(C[n+]1ccc(CCSc2ccc(F)cc2)cc1)c1ccccc1,1.3,1.1,16.7,1.2,53.5*
CCN1/C(=C/c2ccc3cc(C)cc(C)c3[n+]2CC)Sc2cc(C)ccc21,·,4.5,31.8,·,48.0*
O=C(O)CN1C(=O)/C(=C/c2ccc(SCc3ccccc3)o2)SC1=S,·,12.0,58.8*,·,8.7
Nc1cccc2cc(S(=O)(=O)O)ccc12,·,22.4,61.6*,·,4.0
COc1cccc(Cn2c3ccc(NC(=O)CC(C)C(F)(F)F)cc3c(=O)n2C)c1 (stereo not drawn),·,-2.0,·,·,-0.5
COc1ccc(-n2c(C)cc(-c3cn4cccc(C)c4n3)c2C)cc1,1.2,1.1,-5.7,15.2*,4.0
COc1cc(OC)c2c(O)c3c(c(-c4c5c(c(O)c6c(OC)cc(OC)cc46)CO[C@@H](C)[C@H]5O)c2c1)[C@H](O)[C@H](C)OC3,2.0,-2.0,55.5*,9.8,51.4*
COc1cc(/C=C2/C(=O)NN(c3ccc(Cl)c(Cl)c3)C2=O)cc([N+](=O)[O-])c1O,1.7,9.1,91.8*,10.2,6.4
